≈ marks a conversion by molar mass, not a printed value.
Tests used:
[1] = molecular target: Metabotropic glutamate receptor 7 (Rattus norvegicus, UniProt P35400); assay: Antagonist activity at rat mGluR7 expressed in CHO cells assessed as inhibition of LAP-induced intracellular calcium mobilization by FLIPR; type: functional, cell-based
In short: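 CHO cells co-expressing mGluR7 and Gα15 were challenged with L-AP, and Ca2+ mobilization was read. IC50 was calculated from inhibition curves as the mean of at least two independent assays.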

[2] = Ratio of drug level in brain to plasma in Sprague-Dawley rat at 10 mg/kg, po after 2 hrs; type: ADME, organism-based; set-up: dose 10 mg/kg, route oral; details: read-out: BPR
In short: (§1)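 Male Sprague-Dawley rats (7–10 weeks, 200–400 g, n = 3) were dosed orally at 10 mg/kg as a 0.5% methylcellulose suspension. Aortic blood was taken under isoflurane at 0.5 and 2 h, and brain at 2 h. Plasma and brain homogenate were deproteinized with threefold ethanol plus internal standard and analysed by LC–MS/MS against a relative calibration curve. B/P = brain (nmol/g) / plasma level.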

[3] = AUC in Sprague-Dawley rat at 1 mg/kg, iv and 3 mg/kg, po; details: plasma
[4] = Oral bioavailability in Sprague-Dawley rat at 10 mg/kg; type: ADME, organism-based; details: in vivo, 3 mg/kg, in the assay text read “3 mg/kg” for “10 mg/kg”
In short: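 Male SD rats (n = 3) were given a single iv dose of 1 mg/kg in PEG400/EtOH/H2O (50:10:40), or an oral gavage dose as a 0.5% methylcellulose aqueous suspension. Blood was sampled at multiple times up to 8 h. Plasma was deproteinized with ethanol containing internal standard. Values are means.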

[5] = Plasma concentration in Sprague-Dawley rat at 10 mg/kg, po after 0.5 hrs; type: ADME, organism-based; set-up: dose 10 mg/kg, route oral; in short: as §1
[6] = Plasma clearance in Sprague-Dawley rat at 1 mg/kg, iv and 3 mg/kg, po
[7] = Solubility at pH 7.4; type: physicochemical; details: buffer
[8] = Plasma concentration in Sprague-Dawley rat at 2 mg/kg, po after 0.5 hrs; type: ADME, organism-based; set-up: dose 2 mg/kg, route oral

Metabotropic glutamate receptor 7, sequence (P35400 whole entry): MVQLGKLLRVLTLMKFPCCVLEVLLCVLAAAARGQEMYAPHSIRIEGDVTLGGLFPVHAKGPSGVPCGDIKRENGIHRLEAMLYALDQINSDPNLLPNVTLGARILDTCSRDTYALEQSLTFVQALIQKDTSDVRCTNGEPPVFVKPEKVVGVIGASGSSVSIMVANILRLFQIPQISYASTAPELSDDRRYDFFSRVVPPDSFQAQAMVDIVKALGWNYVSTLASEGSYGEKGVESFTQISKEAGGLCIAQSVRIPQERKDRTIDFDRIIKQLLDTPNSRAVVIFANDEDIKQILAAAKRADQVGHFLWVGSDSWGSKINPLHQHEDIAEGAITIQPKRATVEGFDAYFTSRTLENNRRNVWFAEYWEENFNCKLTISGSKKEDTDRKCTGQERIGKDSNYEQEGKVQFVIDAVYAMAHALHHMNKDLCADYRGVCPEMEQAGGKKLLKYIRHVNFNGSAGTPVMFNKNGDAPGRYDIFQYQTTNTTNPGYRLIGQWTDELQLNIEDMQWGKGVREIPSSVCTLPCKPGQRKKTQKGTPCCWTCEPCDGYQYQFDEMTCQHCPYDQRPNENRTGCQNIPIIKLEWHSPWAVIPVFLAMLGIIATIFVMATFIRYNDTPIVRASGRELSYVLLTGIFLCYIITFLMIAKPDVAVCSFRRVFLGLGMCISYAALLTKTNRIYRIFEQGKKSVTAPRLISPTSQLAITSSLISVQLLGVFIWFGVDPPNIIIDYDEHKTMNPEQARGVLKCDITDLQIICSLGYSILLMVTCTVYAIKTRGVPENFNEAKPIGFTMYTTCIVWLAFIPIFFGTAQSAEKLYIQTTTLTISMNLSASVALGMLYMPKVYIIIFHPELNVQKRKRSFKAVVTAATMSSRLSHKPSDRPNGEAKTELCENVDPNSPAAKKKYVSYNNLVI

Structure (SMILES)	IC50 [1] [nM]	further results
Cn1c(-c2ccc3c(c2)OCO3)cc2onc(-c3ccccc3)c2c1=O	26	–
COc1ccc(-c2cc3onc(-c4ccncc4)c3c(=O)n2C)cc1	26	Kp at 2 h [2]: 1; AUC [3]: 0.71 µM·h; bioavailability [4]: 65%; concentration at 0.5 h [5]: 5.1 µM; clearance [6]: 1 mL/min/kg; solubility [7]: 3.3 µg/mL (≈ 9.9 µM); concentration at 0.5 h [8]: 3.9 µM
COc1ccc(-c2cc3onc(-c4ccccc4)c3c(=O)n2C)cc1F	210	–
CCCc1ccc(-c2cc3onc(-c4ccccc4)c3c(=O)n2C)cc1	150	–
COc1ccccc1-c1noc2cc(-c3ccccc3)n(C)c(=O)c12	21	–
CCn1c(-c2ccccc2)cc2onc(-c3ccccc3)c2c1=O	910	–
CC(C)n1c(-c2ccccc2)cc2onc(-c3ccccc3)c2c1=O	> 10000	–
CC(C)Oc1ccc(-c2cc3onc(-c4ccccc4)c3c(=O)n2C)cc1	> 10000	–
COc1ccc(-c2cc3onc(-c4ccccc4)c3c(=O)n2C)cc1Br	580	–

Further lines, with some results ahead:

IC50 [1] [nM]	Structure (SMILES)	further results
22	COc1ccc(-c2cc3onc(-c4ccccc4)c3c(=O)n2C)cc1	–
29	COc1ccc(-c2noc3cc(-c4ccccc4)n(C)c(=O)c23)cc1	–
101	Cn1c(-c2ccccc2)cc2onc(-c3ccncc3)c2c1=O	–
140	CN(C)c1ccc(-c2cc3onc(-c4ccccc4)c3c(=O)n2C)cc1	–
31	CN(C)c1cccc(-c2cc3onc(-c4ccccc4)c3c(=O)n2C)c1	–
96	Cn1c(-c2cccc(C(F)(F)F)c2)cc2onc(-c3ccccc3)c2c1=O	–
12	COc1cccc(-c2noc3cc(-c4ccccc4)n(C)c(=O)c23)c1	–
51	Cc1ccc(-c2cc3onc(-c4ccccc4)c3c(=O)n2C)cc1	–
72	Cn1c(-c2ccc(F)cc2)cc2onc(-c3ccccc3)c2c1=O	–
20	Cn1c(-c2ccccc2)cc2onc(-c3ccccc3)c2c1=O	solubility [7]: 0.17 µg/mL (≈ 0.562 µM)
240	Cn1c(-c2ccccc2)cc2onc(-c3cccnc3)c2c1=O	–
1000	Cn1c(-c2ccccc2)cc2onc(-c3ccccn3)c2c1=O	–

From ChEMBL document CHEMBL1153226, “Isoxazolopyridone derivatives as allosteric metabotropic glutamate receptor 7 antagonists” (Bioorg Med Chem Lett, 2010)
